Measured values reported in ChEMBL document CHEMBL5303300, “EUbOPEN Chemogenomics Library - Multiplex” (2023).
Values joined by “and” are separate entries in the source; they are usually repeats but may differ in a detail not shown here. Equal values may be shown once.

Tested on: Fibroblast
Experiment: Multiplex assay against human fibroblast
Format: toxicity, cell-based
Details: number of replicates 2
How it was run: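 Cells stained live at seeding with Hoechst33342, BioTracker Green Microtubule Cytoskeleton Dye, MitoTracker Red and Annexin V Alexa Fluor 680 were imaged on a CQ1 microscope at 37°C and 5% CO2 after compound addition. Their classification by CellPathfinder machine-learning gating ran from Hoechst high-intensity objects versus normal cells, to healthy, pyknosed or fragmented nuclei among normal cells, to mitotic or apoptotic among pyknosed cells. Tubulin, mitochondrial-mass and membrane-permeability phenotypes are per cents of healthy-nucleus cells.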

[1] = 12 h, 1 µM, compound concentration 1 uM
[2] = 12 h, 10 µM, compound concentration 10 uM
[3] = 24 h, 1 µM, compound concentration 1 uM
[4] = 24 h, 10 µM, compound concentration 10 uM
[5] = 48 h, 1 µM, compound concentration 1 uM
[6] = 48 h, 10 µM, compound concentration 10 uM

In the case of `C[C@@H](OC[C@@]1(c2ccccc2)CC[C@]2(CCC(=O)N2)CN1)c1cc(C(F)(F)F)cc(C(F)(F)F)c1` [ROLAPITANT], the “Population Apoptotic (%)” value [1] was 32% and 48%, the “Population Fragmented Nuclei (%)” value [1] was 7% and 12% and the “Population Healthy Nuclei (%)” value [1] was 76% and 62%. For the same molecule, the “Population Hoechst High Intensity Objects (%)” value [1] was 0%, the “Population Membrane Permeable-Phenotype (%)” value [1] was 9% and 4% and the “Population Mitochondria Different-Phenotype (%)” value [1] was 4% and 2%. The “Population Mitotic Cells (%)” value [1] was 67% and 51%, the “Population Normal (%)” value [1] was 100% and 99% and the “Population Pyknosed Nuclei (%)” value [1] was 15% and 25%. The “Population Tubulin-Different-Phenotype (%)” value [1] was 26% and 13%, the “Total Cell Count” value [1] was 195 and 264 and the “Population Apoptotic (%)” value [2] was 40% and 46%. For the same molecule, the “Population Fragmented Nuclei (%)” value [2] was 17% and 10%, the “Population Healthy Nuclei (%)” value [2] was 67% and 71% and the “Population Hoechst High Intensity Objects (%)” value [2] was 0%. The “Population Membrane Permeable-Phenotype (%)” value [2] was 5% and 6%, the “Population Mitochondria Different-Phenotype (%)” value [2] was 7% and 3% and the “Population Mitotic Cells (%)” value [2] was 60% and 53%. The “Population Normal (%)” value [2] was 100%, the “Population Pyknosed Nuclei (%)” value [2] was 15% and 17% and the “Population Tubulin-Different-Phenotype (%)” value [2] was 45% and 26%. For the same molecule, the “Total Cell Count” value [2] was 131 and 146, the “Population Apoptotic (%)” value [3] was 40% and 55% and the “Population Fragmented Nuclei (%)” value [3] was 15% and 13%. For the same molecule, the “Population Healthy Nuclei (%)” value [3] was 74% and 66%, the “Population Hoechst High Intensity Objects (%)” value [3] was 0% and the “Population Membrane Permeable-Phenotype (%)” value [3] was 2% and 8%. The “Population Mitochondria Different-Phenotype (%)” value [3] was 1%, the “Population Mitotic Cells (%)” value [3] was 60% and 44% and the “Population Normal (%)” value [3] was 100%. For the same molecule, the “Population Pyknosed Nuclei (%)” value [3] was 9% and 20%, the “Population Tubulin-Different-Phenotype (%)” value [3] was 19% and 18% and the “Total Cell Count” value [3] was 202 and 257. For the same molecule, the “Population Apoptotic (%)” value [4] was 52% and 60%, the “Population Fragmented Nuclei (%)” value [4] was 23% and 16% and the “Population Healthy Nuclei (%)” value [4] was 62% and 66%. The “Population Hoechst High Intensity Objects (%)” value [4] was 0%, the “Population Membrane Permeable-Phenotype (%)” value [4] was 2% and 3% and the “Population Mitochondria Different-Phenotype (%)” value [4] was 14% and 5%. The “Population Mitotic Cells (%)” value [4] was 47% and 40%, the “Population Normal (%)” value [4] was 100% and the “Population Pyknosed Nuclei (%)” value [4] was 14% and 16%. For the same molecule, the “Population Tubulin-Different-Phenotype (%)” value [4] was 59% and 28%, the “Total Cell Count” value [4] was 134 and 153 and the “Population Apoptotic (%)” value [5] was 58% and 66%. The “Population Fragmented Nuclei (%)” value [5] was 13% and 11%, the “Population Healthy Nuclei (%)” value [5] was 78% and 74% and the “Population Hoechst High Intensity Objects (%)” value [5] was 0%. The “Population Membrane Permeable-Phenotype (%)” value [5] was 4% and 8%, the “Population Mitochondria Different-Phenotype (%)” value [5] was 1% and the “Population Mitotic Cells (%)” value [5] was 41% and 33%. For the same molecule, the “Population Normal (%)” value [5] was 100%, the “Population Pyknosed Nuclei (%)” value [5] was 8% and 14% and the “Population Tubulin-Different-Phenotype (%)” value [5] was 14% and 11%. The “Total Cell Count” value [5] was 204 and 254, the “Population Apoptotic (%)” value [6] was 85% and 93% and the “Population Fragmented Nuclei (%)” value [6] was 32% and 23%. The “Population Healthy Nuclei (%)” value [6] was 58% and 67%, the “Population Hoechst High Intensity Objects (%)” value [6] was 0% and the “Population Membrane Permeable-Phenotype (%)” value [6] was 5% and 3%. For the same molecule, the “Population Mitochondria Different-Phenotype (%)” value [6] was 3% and 6%, the “Population Mitotic Cells (%)” value [6] was 14% and 6% and the “Population Normal (%)” value [6] was 100%. For the same molecule, the “Population Pyknosed Nuclei (%)” value [6] was 8% and 9%, the “Population Tubulin-Different-Phenotype (%)” value [6] was 44% and 20% and the “Total Cell Count” value [6] was 158 and 167.

In the case of `CCCN(CCc1cccs1)[C@H]1CCc2c(O)cccc2C1` [ROTIGOTINE], the “Population Apoptotic (%)” value [1] was 73% and 35%, the “Population Fragmented Nuclei (%)” value [1] was 9% and 11% and the “Population Healthy Nuclei (%)” value [1] was 76% and 71%. The “Population Hoechst High Intensity Objects (%)” value [1] was 0%, the “Population Membrane Permeable-Phenotype (%)” value [1] was 6% and 3% and the “Population Mitochondria Different-Phenotype (%)” value [1] was 2% and 0%. The “Population Mitotic Cells (%)” value [1] was 26% and 64%, the “Population Normal (%)” value [1] was 100% and 99% and the “Population Pyknosed Nuclei (%)” value [1] was 14% and 16%. The “Population Tubulin-Different-Phenotype (%)” value [1] was 15% and 10%, the “Population Fragmented Nuclei (%)” value [2] was 17% and 18% and the “Population Healthy Nuclei (%)” value [2] was 78% and 73%. The “Population Hoechst High Intensity Objects (%)” value [2] was 0%, the “Population Membrane Permeable-Phenotype (%)” value [2] was 0% and 1% and the “Population Mitochondria Different-Phenotype (%)” value [2] was 0% and 1%. For the same molecule, the “Population Mitotic Cells (%)” value [2] was 50% and 86%, the “Population Normal (%)” value [2] was 100% and the “Population Pyknosed Nuclei (%)” value [2] was 4% and 7%. For the same molecule, the “Population Tubulin-Different-Phenotype (%)” value [2] was 13% and 14%, the “Population Apoptotic (%)” value [3] was 52% and 46% and the “Population Fragmented Nuclei (%)” value [3] was 9% and 12%. The “Population Healthy Nuclei (%)” value [3] was 81% and 75%, the “Population Hoechst High Intensity Objects (%)” value [3] was 0% and the “Population Membrane Permeable-Phenotype (%)” value [3] was 4%. The “Population Mitochondria Different-Phenotype (%)” value [3] was 0% and 1%, the “Population Mitotic Cells (%)” value [3] was 47% and 53% and the “Population Normal (%)” value [3] was 100% and 99%. For the same molecule, the “Population Pyknosed Nuclei (%)” value [3] was 9% and 12%, the “Population Tubulin-Different-Phenotype (%)” value [3] was 7% and 6% and the “Population Fragmented Nuclei (%)” value [4] was 24% and 14%. The “Population Healthy Nuclei (%)” value [4] was 71% and 80%, the “Population Hoechst High Intensity Objects (%)” value [4] was 0% and the “Population Membrane Permeable-Phenotype (%)” value [4] was 1% and 0%. The “Population Mitochondria Different-Phenotype (%)” value [4] was 0% and 2%, the “Population Normal (%)” value [4] was 100% and the “Population Pyknosed Nuclei (%)” value [4] was 3% and 5%. For the same molecule, the “Population Tubulin-Different-Phenotype (%)” value [4] was 10% and 8%, the “Population Apoptotic (%)” value [5] was 36% and 68% and the “Population Fragmented Nuclei (%)” value [5] was 11% and 13%. For the same molecule, the “Population Healthy Nuclei (%)” value [5] was 82% and 79%, the “Population Hoechst High Intensity Objects (%)” value [5] was 0% and the “Population Membrane Permeable-Phenotype (%)” value [5] was 3% and 2%. The “Population Mitochondria Different-Phenotype (%)” value [5] was 0%, the “Population Mitotic Cells (%)” value [5] was 63% and 31% and the “Population Normal (%)” value [5] was 100%. For the same molecule, the “Population Pyknosed Nuclei (%)” value [5] was 5% and 7%, the “Population Tubulin-Different-Phenotype (%)” value [5] was 5% and 3% and the “Population Apoptotic (%)” value [6] was 87% and 80%. For the same molecule, the “Population Fragmented Nuclei (%)” value [6] was 19% and 20%, the “Population Healthy Nuclei (%)” value [6] was 76% and 77% and the “Population Hoechst High Intensity Objects (%)” value [6] was 0%. The “Population Membrane Permeable-Phenotype (%)” value [6] was 3% and 1%, the “Population Mitochondria Different-Phenotype (%)” value [6] was 0% and the “Population Mitotic Cells (%)” value [6] was 12% and 20%. The “Population Normal (%)” value [6] was 100%, the “Population Pyknosed Nuclei (%)” value [6] was 4% and 2% and the “Population Tubulin-Different-Phenotype (%)” value [6] was 9% and 3%.

`CC(C)N(CCCCOCC(=O)NS(C)(=O)=O)c1cnc(-c2ccccc2)c(-c2ccccc2)n1` [SELEXIPAG] was tested, and the “Population Apoptotic (%)” value [1] was 54% and 38%, the “Population Fragmented Nuclei (%)” value [1] was 4% and 10% and the “Population Healthy Nuclei (%)” value [1] was 77% and 72%. The “Population Hoechst High Intensity Objects (%)” value [1] was 0%, the “Population Membrane Permeable-Phenotype (%)” value [1] was 4% and the “Population Mitochondria Different-Phenotype (%)” value [1] was 2% and 0%. For the same molecule, the “Population Mitotic Cells (%)” value [1] was 45% and 61%, the “Population Normal (%)” value [1] was 100% and the “Population Pyknosed Nuclei (%)” value [1] was 18% and 16%. The “Population Tubulin-Different-Phenotype (%)” value [1] was 10% and 11%, the “Total Cell Count” value [1] was 168 and 186 and the “Population Apoptotic (%)” value [2] was 56% and 54%. The “Population Fragmented Nuclei (%)” value [2] was 7% and 14%, the “Population Healthy Nuclei (%)” value [2] was 61% and 63% and the “Population Hoechst High Intensity Objects (%)” value [2] was 0%. The “Population Membrane Permeable-Phenotype (%)” value [2] was 0% and 6%, the “Population Mitochondria Different-Phenotype (%)” value [2] was 1% and the “Population Mitotic Cells (%)” value [2] was 43% and 45%. For the same molecule, the “Population Normal (%)” value [2] was 100% and 99%, the “Population Pyknosed Nuclei (%)” value [2] was 31% and 21% and the “Population Tubulin-Different-Phenotype (%)” value [2] was 2% and 10%. The “Total Cell Count” value [2] was 148 and 221, the “Population Apoptotic (%)” value [3] was 58% and 50% and the “Population Fragmented Nuclei (%)” value [3] was 8% and 14%. For the same molecule, the “Population Healthy Nuclei (%)” value [3] was 75% and 65%, the “Population Hoechst High Intensity Objects (%)” value [3] was 0% and the “Population Membrane Permeable-Phenotype (%)” value [3] was 6% and 4%. The “Population Mitochondria Different-Phenotype (%)” value [3] was 0%, the “Population Mitotic Cells (%)” value [3] was 41% and 50% and the “Population Normal (%)” value [3] was 99% and 100%. For the same molecule, the “Population Pyknosed Nuclei (%)” value [3] was 16% and 20%, the “Population Tubulin-Different-Phenotype (%)” value [3] was 7% and 8% and the “Total Cell Count” value [3] was 175 and 190. For the same molecule, the “Population Apoptotic (%)” value [4] was 56% and 50%, the “Population Fragmented Nuclei (%)” value [4] was 6% and 13% and the “Population Healthy Nuclei (%)” value [4] was 63% and 65%. The “Population Hoechst High Intensity Objects (%)” value [4] was 0%, the “Population Membrane Permeable-Phenotype (%)” value [4] was 2% and 6% and the “Population Mitochondria Different-Phenotype (%)” value [4] was 1%. For the same molecule, the “Population Mitotic Cells (%)” value [4] was 43% and 50%, the “Population Normal (%)” value [4] was 100% and 99% and the “Population Pyknosed Nuclei (%)” value [4] was 30% and 21%. For the same molecule, the “Population Tubulin-Different-Phenotype (%)” value [4] was 6% and 8%, the “Total Cell Count” value [4] was 152 and 221 and the “Population Apoptotic (%)” value [5] was 80% and 40%. The “Population Fragmented Nuclei (%)” value [5] was 8% and 11%, the “Population Healthy Nuclei (%)” value [5] was 79% and 75% and the “Population Hoechst High Intensity Objects (%)” value [5] was 0%. For the same molecule, the “Population Membrane Permeable-Phenotype (%)” value [5] was 4% and 6%, the “Population Mitochondria Different-Phenotype (%)” value [5] was 0% and the “Population Mitotic Cells (%)” value [5] was 20% and 60%. The “Population Normal (%)” value [5] was 99%, the “Population Pyknosed Nuclei (%)” value [5] was 11% and 12% and the “Population Tubulin-Different-Phenotype (%)” value [5] was 4% and 3%. The “Total Cell Count” value [5] was 169 and 204, the “Population Apoptotic (%)” value [6] was 90% and 59% and the “Population Fragmented Nuclei (%)” value [6] was 8% and 11%. The “Population Healthy Nuclei (%)” value [6] was 71% and 68%, the “Population Hoechst High Intensity Objects (%)” value [6] was 0% and the “Population Membrane Permeable-Phenotype (%)” value [6] was 0% and 4%. The “Population Mitochondria Different-Phenotype (%)” value [6] was 0%, the “Population Normal (%)” value [6] was 100% and the “Population Pyknosed Nuclei (%)” value [6] was 19%. For the same molecule, the “Population Tubulin-Different-Phenotype (%)” value [6] was 3% and 7% and the “Total Cell Count” value [6] was 151 and 212.
